Our source for the Ki, EC50 and Ratio Ki values is ChEMBL document CHEMBL3232848, “Design and synthesis of high affinity inhibitors of Plasmodium falciparum and Plasmodium vivax N-myristoyltransferases directed by ligand efficiency dependent lipophilicity (LELP)” (J Med Chem, 2014).

The target in assay [1] is T1, Glycylpeptide N-tetradecanoyltransferase (Plasmodium falciparum (isolate 3D7), UniProt Q8ILW6).
T1 sequence (Q8ILW6 whole entry): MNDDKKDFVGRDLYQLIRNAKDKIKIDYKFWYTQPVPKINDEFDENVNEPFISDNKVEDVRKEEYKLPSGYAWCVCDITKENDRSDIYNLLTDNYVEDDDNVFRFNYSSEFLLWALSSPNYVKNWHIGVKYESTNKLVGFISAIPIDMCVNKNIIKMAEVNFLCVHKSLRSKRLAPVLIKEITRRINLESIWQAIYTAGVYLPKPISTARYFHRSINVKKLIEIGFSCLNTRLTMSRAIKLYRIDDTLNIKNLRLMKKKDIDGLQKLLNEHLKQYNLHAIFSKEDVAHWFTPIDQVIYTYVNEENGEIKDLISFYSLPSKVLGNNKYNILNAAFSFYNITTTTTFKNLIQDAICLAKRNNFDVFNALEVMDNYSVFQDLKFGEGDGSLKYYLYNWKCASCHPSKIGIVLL
Briefly: Inhibition of Plasmodium falciparum N-myristoyltransferase by CPM fluorescence assay. In short, it runs like this: (§1)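 IC50 values (mean of two or more determinations) were converted to Ki by Cheng–Prusoff using substrate concentration and Km. For PfNMT, Km was 3.64 μM and substrate was 4.00 μM. The human enzyme values refer to HsNMT1.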

The nature of assay [2]: Inhibition of human N-myristoyltransferase using H-Gly-Ser-Asn-Lys-Ser-Lys-Pro-Lys-NH2 as substrate by CPM fluorescence assay. Put shortly: as §1
Assay [3] in a line: Inhibition of Plasmodium vivax N-myristoyltransferase by CPM fluorescence assay. In short, it runs like this:
as §1

The subject of assay [4] is Plasmodium falciparum. Kind of assay: Antimicrobial activity against late stage trophozoite form of Plasmodium falciparum 3D7 infected in RBCs after 48 hrs by SYBR green viability assay. Particulars: 3D7, 96 h, in the assay text read “after 96 hrs” for “after 48 hrs”. Format: functional, organism-based. In short, it runs like this: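 Synchronous 3D7 late trophozoites (33–36 h) were used at 0.1–0.2% parasitemia and 2% hematocrit in washed, buffy-coat-free RBCs, in RPMI 1640 with Albumax, gentamycin and L-glutamine. Seven dilutions from 10.0 to 0.014 μM were run in duplicate at 37 °C under 5% CO2, 5% O2, 90% N2. Drug was replaced at 48 h and incubation continued to 96 h. Read-out was SYBR Green I in saponin/Triton lysis buffer, then fluorescence converted to % growth.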

A short description of assay [5]: Selectivity ratio of Ki for human N-myristoyltransferase to Ki for Plasmodium falciparum N-myristoyltransferase.
Assay [6] is described as follows: Selectivity ratio of Ki for human N-myristoyltransferase to Ki for Plasmodium vivax N-myristoyltransferase.

By Ki is commonly meant a measure of affinity in units of concentration, obtained from inhibition or displacement. A low value points to a stronger hold on the target. On to `c1ccc(C2(c3nnc(-c4sc5ccccc5c4OC4CCNCC4)o3)CC2)cc1`, for which the Ki in assay [1] stood at 98 nM; in assay [2] it was 976 nM; in assay [3], 34 nM.

Take `FC(F)(c1ccccc1)c1nnc(-c2sc3ccccc3c2OC2CCNCC2)o1`: the Ki was 391 nM in assay [1], 2770 nM in assay [2] and 182 nM in assay [3].

Broadly, the EC50 is the concentration giving half of the maximal effect. A high value points to a need for much substance. The compound `COc1cccc(CCOC(=O)c2sc3ccccc3c2OC2CCNCC2)c1` returned a 50% effective concentration (EC50) in assay [4] of 4200 nM. For the same compound, the results for the Ki in assay [1], in assay [2] and in assay [3] were 120 nM, 2200 nM and 59 nM, respectively.

Take `c1ccc(Cc2n[nH]c(-c3sc4ccccc4c3OC3CCNCC3)n2)cc1`: the Ki is 270 nM in assay [1], 893 nM in assay [2] and 71 nM in assay [3].

On to `O=C(OCCOc1ccccc1)c1sc2ccccc2c1OC1CCNCC1`, for which the values for the inhibitory constant (Ki) in assay [1], in assay [2] and in assay [3] were 1130 nM, 1870 nM and 123 nM, respectively.

The compound `COc1cc(CCOC(=O)c2sc3ccccc3c2OC2CCNCC2)cc(OC)c1` came in with an EC50 in assay [4] of 1410 nM. Further, the inhibition constant (Ki) in assay [1] came out at 26 nM; in assay [2], 31 nM; in assay [3], 9 nM.

Compound `COc1cc(Cc2noc(-c3sc4ccccc4c3OC3CCNCC3)n2)cc(OC)c1` returned a concentration for a half-maximal effect (EC50) in assay [4] of 2490 nM. The results for the inhibition constant Ki in assay [1], in assay [2] and in assay [3] were 15 nM, 207 nM and 5 nM, respectively.

In assay [4], `Clc1cccc(Cc2noc(-c3sc4ccccc4c3OC3CCNCC3)n2)c1` displayed an EC50 of 1210 nM. In addition, the Ki in assay [1] came out at 163 nM; in assay [2], 871 nM; in assay [3], 58 nM.

Turning to `Cc1n[nH]c(C)c1CCc1nnc(-c2sc3ccccc3c2OC2CCNCC2)o1`, the inhibitory constant (Ki) in assay [1] was 226 nM; in assay [2], 2250 nM.

Compound `COc1cccc(Cc2nc(-c3sc4ccccc4c3OC3CCNCC3)no2)c1` returned an EC50 in assay [4] of 3260 nM. For the same compound, the Ki was found to be 50 nM in assay [1], 100 nM in assay [2] and 6 nM in assay [3].

As to `Cc1nn(C)c(C)c1CCc1nnc(-c2sc3ccccc3c2OC2CCNCC2)o1`, the figures for the Ki in assay [1], in assay [2] and in assay [3] were 124 nM, 824 nM and 32 nM, respectively.

In the case of `Cc1n[nH]c(C)c1Cc1nnc(-c2sc3ccccc3c2OC2CCNCC2)o1`, the Ratio Ki in assay [5] turned out to be 30. The compound further registered an EC50 in assay [4] of 2010 nM. Further, the Ki in assay [1] is 55 nM; in assay [2], 1540 nM; in assay [3], 75 nM.

As to `O=C(NCCCc1ccccc1)c1sc2ccccc2c1OC1CCNCC1`, the figures for the Ki in assay [1], in assay [2] and in assay [3] were more than 10000 nM, more than 100000 nM and 2530 nM, respectively.

Regarding `COC(c1ccccc1)c1nnc(-c2sc3ccccc3c2OC2CCNCC2)o1` (racemic), the results for the Ki in assay [1], in assay [2] and in assay [3] were 212 nM, 3950 nM and 81 nM, respectively.

As for `COc1cc(Cc2nc(-c3sc4ccccc4c3OC3CCNCC3)no2)cc(OC)c1`, a half-maximal effect in assay [4] (EC50) was put at 3500 nM. Further, the inhibitory constant (Ki) in assay [1] was determined as 15 nM; in assay [2], 50 nM; in assay [3], 8 nM.

For the compound `c1ccc(Cc2nc(-c3sc4ccccc4c3OC3CCNCC3)no2)cc1`, the Ki turned out to be 120 nM in assay [1], 1190 nM in assay [2] and 13 nM in assay [3].

In assay [4], `O=C(OCCc1ccccc1)c1sc2ccccc2c1OC1CCNCC1` displayed a concentration for a half-maximal effect (EC50) of 5600 nM. Also, the Ki was 677 nM in assay [1], 10400 nM in assay [2] and 72 nM in assay [3].

In assay [4], `c1ccc(Cc2nnc(-c3sc4ccccc4c3OC3CCNCC3)o2)cc1` returned an EC50 of 9500 nM. Moreover, the values for the Ki in assay [1], in assay [2] and in assay [3] were 77 nM, 1370 nM and 39 nM, respectively.

In assay [4], `c1ccc(Cc2noc(-c3sc4ccccc4c3OC3CCNCC3)n2)cc1` displayed an EC50 of 2300 nM. In addition, the inhibition constant (Ki) stood at 71 nM in assay [1], 788 nM in assay [2] and 16 nM in assay [3].

On to `c1ccc(C(c2ccccc2)c2nnc(-c3sc4ccccc4c3OC3CCNCC3)o2)cc1`, for which the figures for the Ki in assay [1], in assay [2] and in assay [3] were 465 nM, 1920 nM and 142 nM, respectively.

As for `Cc1noc(C)c1CCc1nnc(-c2sc3ccccc3c2OC2CCNCC2)o1`, the Ki in assay [1] was found to be 186 nM; in assay [2] it was 709 nM; in assay [3], 47 nM.

Regarding `Cc1noc(C)c1Cc1nnc(-c2sc3ccccc3c2OC2CCNCC2)o1`, the Ratio Ki in assay [5] was 8. In assay [4], this compound yielded an EC50 of 5020 nM. Besides, the Ki in assay [1] stood at 113 nM; in assay [2] it was 1050 nM; in assay [3], 38 nM.

As for `O=C(NCCc1ccccc1)c1sc2ccccc2c1OC1CCNCC1`, the Ki was more than 10000 nM in assay [1], more than 100000 nM in assay [2] and 3780 nM in assay [3].

Regarding `CC(C)(c1ccccc1)c1nnc(-c2sc3ccccc3c2OC2CCNCC2)o1`, the results for the Ki in assay [1], in assay [2] and in assay [3] were 152 nM, 1550 nM and 32 nM, respectively.

As to `O=C(OCCCc1ccccc1)c1sc2ccccc2c1OC1CCNCC1`, the Ki in assay [1] turned out to be 3970 nM; in assay [2], 1160 nM; in assay [3] it was 66 nM.

Regarding `O=C(NCCOc1ccccc1)c1sc2ccccc2c1OC1CCNCC1`, the Ki was more than 10000 nM in assay [1], more than 100000 nM in assay [2] and 2210 nM in assay [3].

With `c1ccc(CCc2noc(-c3sc4ccccc4c3OC3CCNCC3)n2)cc1`, the EC50 in assay [4] was 3790 nM. The inhibition constant (Ki) turned out to be 247 nM in assay [1], 1540 nM in assay [2] and 57 nM in assay [3].

In the case of `CC(c1ccccc1)c1nnc(-c2sc3ccccc3c2OC2CCNCC2)o1` (racemic), the Ki in assay [1] worked out at 334 nM; in assay [2], 2070 nM; in assay [3] it was 77 nM.

In assay [4], `COc1cccc(Cc2noc(-c3sc4ccccc4c3OC3CCNCC3)n2)c1` had a 50% effective concentration (EC50) of 1450 nM. Also, the Ki in assay [1] was 51 nM; in assay [2] it was 192 nM; in assay [3] it was 8 nM.

As to `COc1cccc(Cc2nnc(-c3sc4ccccc4c3OC3CCNCC3)o2)c1`, the Ratio Ki in assay [6] was determined as 24; in assay [5], 13. In assay [4], this compound displayed a 50% effective concentration (EC50) of 5500 nM. Besides, the results for the inhibition constant (Ki) in assay [1], in assay [2] and in assay [3] were 33 nM, 428 nM and 18 nM, respectively.

For the compound `OC(c1ccccc1)c1nnc(-c2sc3ccccc3c2OC2CCNCC2)o1` (racemic), the EC50 in assay [4] is 7340 nM. The values for the Ki in assay [1], in assay [2] and in assay [3] were 125 nM, 2450 nM and 35 nM, respectively.
